ROMK primary: modulates human ROMK potassium channel activity; P48048; Tet-inducible ROMK, thallium flux fluorescence; actives lie on both sides; B-score at 10 µM; hit rate 2% among 130,000;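 active = signal ratio slope over the read window, or its plate-corrected B-score, at least 3 SD from the plate mean, either direction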;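 note: B-score of the F/F0 ratio slope over 7 to 12 s after thallium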
Target sequence (P48048 whole entry, looked up): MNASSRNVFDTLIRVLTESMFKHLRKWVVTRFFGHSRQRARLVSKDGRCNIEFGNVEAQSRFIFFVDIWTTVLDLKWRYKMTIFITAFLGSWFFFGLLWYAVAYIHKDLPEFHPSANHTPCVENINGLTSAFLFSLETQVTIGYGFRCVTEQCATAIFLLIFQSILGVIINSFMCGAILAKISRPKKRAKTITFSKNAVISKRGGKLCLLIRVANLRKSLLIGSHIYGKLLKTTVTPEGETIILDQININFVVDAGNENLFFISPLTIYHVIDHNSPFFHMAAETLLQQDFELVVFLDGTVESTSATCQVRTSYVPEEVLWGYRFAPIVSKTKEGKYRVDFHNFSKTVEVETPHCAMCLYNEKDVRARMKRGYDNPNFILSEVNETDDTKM
Biofilm kill mix: mixture kills Candida albicans biofilm cells | C. albicans biofilm persisters + clotrimazole, fluorescence viability; primary screen in compound mixtures of four per well | inhibition, % at 7.6 µM | hit rate 0.02% among 120,000 | AID 1242;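 active = inhibition above 30.3% in the primary screen of four-compound pools, then above 30% when the compound was retested; inconclusive = passed the primary limit but could not be retested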;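 note: compounds exposed to preformed 24 h biofilms for 48 h; 0% = untreated biofilm control and 100% = clotrimazole plus chlorhexidine kill blank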
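Assay system: C. albicans biofilms / Medium: RPMI/MOPS medium, pH 7.0 / Schedule: biofilm formation 24 h, compound exposure 48 h, 37 °C / Measured by: Alamar Blue fluorescence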
ROMK retest: confirmation of human ROMK potassium channel modulators. shares compounds with ROMK primary. ROMK thallium flux, fluorescence ratio; active compounds read low. normalized thallium flux (F/F0 slope) at 10 µM. hit rate 54% among 3,000;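 active = Flux at 10 µM at least 3 SD below or above vehicle control mean in one or both replicates; inconclusive = no clear call, values can overlap the other calls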
* hit, by the source's call; ? = inconclusive; . = no result given. The full list was thinned out, with hits kept by preference.

SMILES | ROMK primary | Biofilm kill mix | ROMK retest
COc1ccc(C(=O)C[n+]2cccc(C)c2C)cc1[N+](=O)[O-] | . | 9 | .
CCC(C)C(NS(=O)(=O)c1ccc(C)cc1)C(=O)O (stereo unspecified) | . | 9 | .
O=C1c2ccccc2C(=O)N1CCCn1c(=O)oc2ccccc21 | 0.79* | . | 0.08
COc1ccc(OC)c(C2C(C(=O)c3ccccc3)=C(C)Nc3nc4ccccc4n32)c1 (stereo unspecified) | 2.5* | 8 | 0.068*
COc1ccc(NC(=O)c2ccc(COc3ccc(C)cc3)o2)cc1 | -0.0059 | 5 | .
COc1cc(C(=O)N2CCN(Cc3ccccc3C(F)(F)F)CC2)cc(OC)c1OC | -2.6* | . | 0.077
C=CCN(CC=C)S(=O)(=O)c1ccc(NC(=S)NC(=O)/C=C/c2cccc3ccccc23)cc1 | 0.059 | . | .
CN(C)Cc1ccccc1Sc1cccc2ccccc12 | -0.95 | 14 | .
CCCCc1cc(=O)oc2c(CN(C)C)c(O)c(Cl)cc12 | -1.7 | . | .
C=C1CN(Cc2ccccc2)S(=O)(=O)c2ccccc21 | . | 6 | .
COc1ccc(N(CC(=O)NCc2cccc(OC)c2)S(=O)(=O)c2c(C)noc2C)cc1 | -0.57 | . | .
CN(CCOc1ccc(Cl)cc1)c1ccc(S(=O)(=O)N2CCCCC2)cn1 | -4.4* | . | ?
C/C(=N\NC(=O)CC#N)c1cc2ccc(O)cc2oc1=O | -3.4* | 9 | 0.056*
Cc1cc(C)cc(OCc2ccc(C(=O)N3N=C(C(F)F)CC3(O)C(F)F)o2)c1 (stereo unspecified) | 3* | . | 0.08
Cc1oc(-c2cccc(Cl)c2)nc1CN1CCCC(C(=O)NCc2ccco2)C1 (stereo unspecified) | -1.5 | . | .
CCc1cccc(NC(=O)Cn2c3[n+](c4ccc(C(F)(F)F)cc42)CCCCC3)c1 | -0.53 | 10 | .
CCCCN1/C(=C/c2ccc3ccccc3[n+]2CC)Sc2ccccc21 | . | 11 | .
N#C/C(=C\c1ccco1)C(=O)NCC1CCCO1 (stereo unspecified) | . | 17 | .
CCOC(=O)C(NC(C)=O)C(=O)Nc1ccc(C(C)(C)C)cc1 (stereo unspecified) | 3.5* | 6 | 0.082
COC(=O)c1ccc2c(=O)n(Cc3ccc(C(=O)NCCCN4CCC(C)CC4)cc3)c(=S)[nH]c2c1 | 0.56 | 18 | .
CCCNC(=O)C/C(C)=N/NC(=O)COc1ccc(C)cc1Br | . | -4 | .
Clc1cccc(Cl)c1Cn1c(-c2cccnc2Cl)nc2ccccc21 | 1.6 | . | .
CCN1CCN(CCNC(=O)c2ccc(/C=C3/Sc4ccccc4N(Cc4ccccc4C)C3=O)cc2)CC1 | -3.6* | 17 | 0.078
c1cncc(-c2cccnc2)c1 | -0.025 | . | .
O=C(CN1CCN(Cc2ccccc2Cl)C1=O)NC1CCCCCCC1 | -2.6* | . | 0.057*
SMILES | ROMK primary | Biofilm kill mix | ROMK retest
Cc1cccc(-n2c(C)cc(C=C3C(=O)c4ccccc4C3=O)c2C)c1 | . | . | 0.036*
CSCC(CO)NS(=O)(=O)c1ccc(C)cc1 (stereo unspecified) | . | 21 | .
COc1cc(C(=O)NCc2ccc(C(=O)NCC(OC)OC)cc2)cc(OC)c1OC | 0.016 | 9 | .
CC(=O)Nc1ccc(NC(=O)CNS(=O)(=O)c2ccc(C)cc2)cc1 | 0.014 | . | .
O=C(CN1CCC(Cc2ccccc2)CC1)Nc1ccc2c(c1)OCCO2 | -2.5 | . | .
COCCCNC(=O)CN(CCc1ccccc1)S(=O)(=O)c1ccccc1 | -0.96 | 8 | .
O=C(c1cc2ccccc2oc1=O)N(Cc1ccco1)C1CCS(=O)(=O)C1 (stereo unspecified) | -0.62 | . | .
COc1cccc(-c2nc(NCCN3CCOCC3)c3ccccc3n2)c1O | -0.84 | . | .
CC(C)(C)NC(=O)C1CCC(C)(C(=O)O)C1(C)C (stereo unspecified) | 1.4 | . | .
COc1cc(F)ccc1S(=O)(=O)N1CCN(C23CC4CC(CC(C4)C2)C3)CC1 | -2.8* | . | 0.064*
COc1ccc(-c2n(CC(=O)OC3CC(C)CCC3C(C)C)c3ccccc3[n+]2C)cc1 (stereo unspecified) | -1.8* | 10 | 0.038*
O=c1c(-c2ccnn2-c2cccc(Cl)c2)cnc2n1CCS2 | -1.2 | . | .
Cc1ccc(-c2cc(C(=O)O)n[nH]2)o1 | 0.47 | . | .
NC(=O)c1cccnc1Oc1cccc(Cl)c1 | -0.67 | . | .
COc1ccc(Cl)cc1C(=O)NC(C)C | 0.13 | 0 | .
COc1ccc(CCNC2CCN(C)CC2)cc1OC | -0.39 | . | .
CCc1ccc(/C=C(/C#N)C(N)=S)s1 | -1.3 | 10 | .
O=c1[nH]c2ccccc2nc1/C=C(\O)c1cccs1 | -2.5* | 14 | 0.045*
O=C(Cc1ccc(-n2cccc2)cc1)NCc1cccs1 | 3.4* | . | ?

Screens from PubChem BioAssay.
